For test [1], the system named is KS. Description: Cytotoxicity against human KS cells after 24 hrs by coulter counter. The format is functional, cell-based. The method, boiled down:
(§1)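 KS cells (from HIV-1 patients, spontaneously immortalized) seeded at 5 × 10^3 cells/well and left to attach 24 h. Washed in HBSS-10 mM Hepes, serum-starved 12 h, then exposed at 37 °C for 24 h in fresh serum-free medium to a range of concentrations (DMSO vehicle). Washed, then cell number by XTT (OD 490 nm) and Coulter counter. At least three independent experiments in duplicate, mean ± SEM.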

The subject of test [2] is KS. In words: Cytotoxicity against human KS cells after 24 hrs by XTT assay. The format is functional, cell-based. The method, boiled down:
as §1

Test [3] has as its system KS. Description: Cytotoxicity against human KS cells at >1 uM after 24 hrs. The format is functional, cell-based.
Test [4] can be described thus: Induction of apoptosis in human KS cells assessed as DNA fragmentation at 10 uM […] by FACS relative to control. The class given is functional. The method, boiled down: (§2)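 KS cells serum-starved 12 h and washed with HBSS-10 mM HEPES. Preincubated 1 h at 37 °C with compound (1 or 10 µM) in DMSO (final <0.1%), washed, then cultured 24 h in 1% FBS medium. Hypodiploid (sub-G1) fraction counted by FACS against control.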

Test [5] relates to KS. Description: Induction of apoptosis in human KS cells assessed as caspase 3 activity at 10 uM by DEVD-AFC fluorimetric assay. The format is functional, cell-based. In a few lines:
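KS cells handled as in the treatment protocol (12 h starvation, 1 h 37 °C exposure at 10 µM in DMSO, 24 h further culture in 1% FBS). Lysates incubated with the caspase-3 substrate DEVD-AFC. Fluorescence read as fold over untreated. Three independent experiments in duplicate (n = 6), mean ± SEM.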

Test [6] is described as follows: Induction of apoptosis in human KS cells assessed as DNA fragmentation at 1 uM […] by FACS relative to control. The class given is functional. The method, boiled down:
as §2

For test [7], the system named is KS. Description: Effect on human KS cell survival assessed as cell detachment at >1 uM by micrograph analysis. The class given is functional, cell-based.

The source made the active and inactive calls. No cut-off for these calls is given here.

For the compound `C[C@]12[C@H](O)C[C@H]3[C@@H](CC[C@H]4C[C@H]5O[C@@H]6O[C@H](CO)C[C@@H](O)[C@]6(O)O[C@@H]5C[C@@]43CO)[C@@]1(O)CC[C@@H]2C1=CC(=O)OC1` [GHALAKINOSIDE], the Activity result in the test on KS [1] is “Dose-dependent effect”; in the test with KS [2], “Dose-dependent effect”; in test [4], 45%. In addition, the outcome in the test with KS [3] and with KS [5] was Active.

As for `C[C@@H]1C[C@@H](O[C@@H]2O[C@H](CO)[C@@H](O)[C@H](O)[C@H]2O)[C@]2(O)O[C@@H]3C[C@@]4(C=O)[C@@H](CC[C@@H]5[C@@H]4CC[C@]4(C)[C@@H](C6=CC(=O)OC6)CC[C@]54O)C[C@H]3O[C@@H]2O1`, the Activity in test [6] is 35%; with KS [1] it was “Dose-dependent effect”; in the test on KS [2], “Dose-dependent effect”; in test [4] it was 45%. The outcome with KS [7], in the test on KS [3] and in the test on KS [5] was Active.

As for `C[C@]12CC[C@H]3[C@@H](CC[C@H]4C[C@H]5O[C@@H]6O[C@H](CO)C[C@@H](O)[C@]6(O)O[C@@H]5C[C@@]43CO)[C@@]1(O)CC[C@@H]2C1=CC(=O)OC1`, the results for the Activity result (in the test on KS [1]; in the test on KS [2]; in test [4]) were “Dose-dependent effect”, “Dose-dependent effect” and 45%, respectively. Further, the outcome in the test on KS [3] and in the test on KS [5] was Active.

Regarding `C[C@@H]1C[C@@H](O)[C@]2(O)O[C@@H]3C[C@@]4(CO)[C@@H](CC[C@@H]5[C@@H]4C[C@@H](O)[C@]4(C)[C@@H](C6=CC(=O)OC6)CC[C@]54O)C[C@H]3O[C@@H]2O1`, the Activity result was “Dose-dependent effect” with KS [1], “Dose-dependent effect” with KS [2] and 45% in test [4]. The outcome in the test on KS [3] and in the test with KS [5] was Active.

On to `C[C@@H]1C[C@@H](O)[C@]2(O)O[C@@H]3C[C@@]4(C=O)[C@@H](CC[C@@H]5[C@@H]4CC[C@]4(C)[C@@H](C6=CC(=O)OC6)CC[C@]54O)C[C@H]3O[C@@H]2O1` [CALACTIN], for which the Activity entry in the test with KS [1] is “Dose-dependent effect”; in the test on KS [2], “Dose-dependent effect”; in test [4] it was 45%. Further, the outcome in the test with KS [3] and in the test with KS [5] was Active.

For the origin of these results see ChEMBL document CHEMBL1158058, “Cardenolide glycosides from Pergularia tomentosa and their proapoptotic activity in Kaposi's sarcoma cells” (2006).
